According to the array DNA melting data of Ke et al. (doi:10.1101/2024.01.08.574731):

Tests used:
[1] = folding enthalpy; higher = less favourable; fluorescence melt of hairpins on a sequencing array, two-state fit; details: sodium 0.088 M
Summary of the method: (§1)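 Melting temperature and folding enthalpy were obtained by bootstrapped two-state fitting. Fits used Cy3 fluorescence of library hairpins with annealed Cy3 and quencher oligos on a sequenced MiSeq flow cell, imaged in 50 mM Na-HEPES pH 8.0, 25 mM NaCl in 2.5 °C steps up to 60 °C and normalised to pre-quench Cy3 and control constructs. Four replicates were combined by inverse-variance weighting, and fitted temperatures were raised by 9.35 °C to match UV melts.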

[2] = melting temperature; fluorescence melt of hairpins on a sequencing array, two-state fit, raised by 9.35 °C to match UV melts; details: sodium 0.088 M
Summary of the method: as §1

Row | Sequence | folding enthalpy [1] [kcal/mol] | Tm [2] [°C]
1 | GATGGACGAAAGTCGATC (((.(((....))).))) | -25.9 | 49.6
2 | GATGGCCCGAAAGGGATC (((..(((....)))))) | -11 | 34.3
3 | GATGGCGAAAGCCACATC ((((((....)))..))) | -7.73 | 28.8
4 | GATGGCGAAAGCCAGATC ((((((....)))..))) | -15.7 | 50
5 | GATGGCGAAAGCCATATC ((((((....)))..))) | -10.6 | 52.5
6 | GATGGCGAAAGCCCCATC ((((((....)))..))) | -7.84 | 25.5
7 | GATGGCGAAAGCCTCATC ((((((....)))..))) | -8.85 | 30.7
8 | GATGGCGAAAGCCTTATC ((((((....)))..))) | -7.22 | 25.9
9 | GATGGCGGAAACGCCACC (.(((((....))))).) | -9.71 | 43.6
10 | GATGGGCGAAAGCCAATC (((.(((....))).))) | -23.9 | 51.2
11 | GATGGGCGAAAGCCATC (((.(((....)))))) | -18.2 | 52.5
12 | GATGGGGGAAACCCCATC (((((((....))))))) | -31.2 | 65.4
13 | GATGGGGGAAACCTCATC ((((.((....)).)))) | -28.4 | 46.3
14 | GATGGGGGAAACTCCGTC ((.((.(....).)).)) | -20.2 | 38
15 | GATGGTGGAAACATCATC ((((.((....)).)))) | -28.1 | 46.1
16 | GATGGTGGAAACATCGTC ((.(.((....)).).)) | -22 | 47.8
17 | GATGTACGAAAGTAAATC (((.(((....))).))) | -23.9 | 35.5
18 | GATGTACGAAAGTATATC (((.(((....))).))) | -30.7 | 45.9
19 | GATGTAGCGAAAGCTATC (((..(((....)))))) | -12 | 31.4
20 | GATGTAGGAAACTACGTC ((.((((....)))).)) | -23.4 | 44.8
21 | GATGTCACGAAAGTGATC (((..(((....)))))) | -11.8 | 28.4
22 | GATGTCCGAAAGGAGATC (((.(((....))).))) | -28.9 | 50.3
23 | GATGTGGGAAACTGCATC ((((..(....)..)))) | -27.1 | 36.1

Row | Sequence | folding enthalpy [1] [kcal/mol] | Tm [2] [°C]
24 | GATGTTGAAAAACATC ((((((....)))))) | -35.7 | 51.6
25 | GATGTTGGAAACAACGTC ((.((((....)))).)) | -26.4 | 49
26 | GATGTTGGAAACGACATC (((((.(....).))))) | -33.6 | 47.2
27 | GATTAACGAAAGTTGATC (((.(((....))).))) | -35.2 | 44
28 | GATTACCGAAAGGTATC (((.(((....)))))) | -14.4 | 36.1
29 | GATTACGGAAACGCAATC ((((.((....)).)))) | -27.6 | 37.4
30 | GATTACGGAAACGTAGTC ((.((((....)))).)) | -25 | 38
31 | GATTACGGAAACGTGATC (((.(((....))).))) | -37.1 | 45.9
32 | GATTAGCCGAAAGGCATC (((..(((....)))))) | -7.43 | 28.5
33 | GATTAGCGAAAGCTATC (((.(((....)))))) | -12.5 | 34.7
34 | GATTAGCGAAAGCTCATC (((.(((....))).))) | -19.1 | 38.7
35 | GATTAGGGAAACCCAATC ((((.((....)).)))) | -22.4 | 31.3
36 | GATTAGGGAAACCTGATC (((.(((....))).))) | -24.1 | 38
37 | GATTCACGAAAGTGTATC (((.(((....))).))) | -25.9 | 42.7
38 | GATTCAGGAAACTGAGTC ((.((((....)))).)) | -31.1 | 38.5
39 | GATTCCCGAAAGGGATC (((.(((....)))))) | -13.1 | 47.3
40 | GATTCCGAAAGGAACATC ((((((....)))..))) | -12 | 25.2
41 | GATTCCGAAAGGATAATC ((((((....)))..))) | -15.5 | 31.8
42 | GATTCCGGAAACGGGATC (((.(((....))).))) | -43 | 51.2
43 | GATTCGCGAAAGCGTATC (((.(((....))).))) | -20.6 | 48.8
44 | GATTGACGAAAGTCATC (((.(((....)))))) | -12.7 | 38.9
45 | GATTGAGGAAACTCAACC (.(((((....))))).) | -17.1 | 31.3
46 | GATTGCCGAAAGGCCATC (((.(((....))).))) | -16.6 | 40.9

Row | Sequence | folding enthalpy [1] [kcal/mol] | Tm [2] [°C]
47 | GATTGCGAAAGCAAAATC ((((((....)))..))) | -13.1 | 35.3
48 | GATTGCGAAAGCAGATC ((((((....))).))) | -15.8 | 42.9
49 | GATTGCGAAAGCAGCATC ((((((....)))..))) | -9.21 | 24.1
50 | GATTGCGAAAGCAGGATC ((((((....)))..))) | -10.9 | 30.1
51 | GATTGCGAAAGCATATC ((((((....))).))) | -16.5 | 42.9
52 | GATTGCGGAAACGCAGTC ((.((((....)))).)) | -25.2 | 49.6
53 | GATTGGCGAAAGCCTATC (((.(((....))).))) | -19.8 | 48.8
54 | GATTGGGGAAACTCAATC (((((.(....).))))) | -33.5 | 41.9
55 | GATTGGGGAAACTCGATC (((.(.(....).).))) | -15.4 | 30
56 | GATTGTGGAAACACGATC (((.(((....))).))) | -31.7 | 48.1
57 | GATTTACGAAAGTACATC (((.(((....))).))) | -19.9 | 35.6
58 | GATTTACGAAAGTATATC (((.(((....))).))) | -24.2 | 35.6
59 | GATTTAGGAAACTAAATC (((((((....))))))) | -42.9 | 48
60 | GATTTAGGAAACTAAGTC ((.((((....)))).)) | -8.37 | 29.6
61 | GATTTCGCGAAAGCGATC (((..(((....)))))) | -5.88 | 17.8
62 | GATTTGCGAAAGCATATC (((.(((....))).))) | -22.9 | 43.1
63 | GATTTGGCGAAAGCCATC (((..(((....)))))) | -6.61 | 26.1
64 | GATTTGGGAAACCAAATC (((((((....))))))) | -40.9 | 55
65 | GCAAAACGAAAGTTCTGC (((.(((....))).))) | -27.8 | 40.7
66 | GCAAAATCGAAAGATTGC (((..(((....)))))) | -20.6 | 38.5
67 | GCAAACCGAAAGGTTGC (((.(((....)))))) | -29.1 | 57.2
68 | GCAAACGAAAGTTAGTGC ((((((....)))..))) | -19.7 | 32.9
69 | GCAAACGAAAGTTTATGC ((((((....)))..))) | -17.2 | 31.9

Row | Sequence | folding enthalpy [1] [kcal/mol] | Tm [2] [°C]
70 | GCAAACGGAAACGTCTGC (((.(((....))).))) | -25.2 | 44.7
71 | GCAAACGGAAACGTTCAC (..((((....))))..) | -8.17 | 24.7
72 | GCAAACGGAAACGTTCGC ((.((((....)))).)) | -29.7 | 46.4
73 | GCAAAGCGAAAGCAATGC (((..((....))..))) | -12.1 | 34.5
74 | GCAAAGCGAAAGCCTTGC ((((.((....)).)))) | -22.1 | 53
75 | GCAAAGCGAAAGCGTAGC ((.(.((....)).).)) | -17.1 | 55.9
76 | GCAAAGCGAAAGCGTGGC ((.(.((....)).).)) | -15.9 | 50.6
77 | GCAAAGCGAAAGCGTTGC ((((.((....)).)))) | -26.3 | 65
78 | GCAAAGCGAAAGCTAAGC ((..(((....)))..)) | -12.6 | 40.3
79 | GCAAAGCGAAAGCTGAGC ((..(((....)))..)) | -18.5 | 55.9
80 | GCAAAGCGAAAGCTGGGC ((..(((....)))..)) | -18.9 | 55.6
81 | GCAAAGGAAACTTTGC ((((((....)))))) | -31.2 | 55.3
82 | GCAAATCGAAAGATATGC (((.(((....))).))) | -29.4 | 45.1
83 | GCAAATCGAAAGATCTGC (((.(((....))).))) | -28.3 | 40.4
84 | GCAAATCGAAAGATTGC (((.(((....)))))) | -24 | 48.9
85 | GCAAATGGAAACACTTGC ((((.((....)).)))) | -31.5 | 33.9
86 | GCAACACCGAAAGGTTGC (((..(((....)))))) | -22.6 | 49.8
87 | GCAACACGAAAGTGCTGC (((.(((....))).))) | -48.4 | 54.8
88 | GCAACAGCGAAAGCTTGC (((..(((....)))))) | -19.5 | 46.6
89 | GCAACCGAAAGGTAGTGC ((((((....)))..))) | -20.1 | 41.2
90 | GCAACCGGAAACGATTGC ((((.((....)).)))) | -31.5 | 47.4
91 | GCAACGCGAAAGCCTTGC ((((.((....)).)))) | -21.5 | 47.9
